GSTO1 inh: inhibitors of recombinant GSTO1, primary screen, counter-screen for RBBP9 inhibitor project, biochemical, fluorescence polarization; Glutathione S-transferase omega-1 (Homo sapiens), P78417; activity-based probe fluorescence polarization; inhibition, % at 5.96 µM; 300,000 tested, 1.1% active; AID 1974, 2009;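 active = inhibition above the campaign mean inhibition plus 3 SD, cut at about 35% in these data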;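 note: 0% = GSTO1-1 with DMSO and 100% = wells lacking GSTO1-1 enzyme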
PAD4 inh: human PAD4 inhibitors, primary screen, biochemical, fluorescence polarization, 1536-well format. Protein-arginine deiminase type-4 (Homo sapiens), Q9UM07. recombinant PAD4, RCA probe fluorescence polarization. inhibition, % at 6.36 µM. 330,000 tested, 0.41% active. AID 485272, 2010;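 active = percent inhibition above a cutoff equal to the mean of all tested compounds plus 3 SD, cut at about 15% in these data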;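 note: 0% = PAD4 with RCA probe and DMSO and 100% = probe without PAD4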
Target sequence (Q9UM07 whole entry, looked up): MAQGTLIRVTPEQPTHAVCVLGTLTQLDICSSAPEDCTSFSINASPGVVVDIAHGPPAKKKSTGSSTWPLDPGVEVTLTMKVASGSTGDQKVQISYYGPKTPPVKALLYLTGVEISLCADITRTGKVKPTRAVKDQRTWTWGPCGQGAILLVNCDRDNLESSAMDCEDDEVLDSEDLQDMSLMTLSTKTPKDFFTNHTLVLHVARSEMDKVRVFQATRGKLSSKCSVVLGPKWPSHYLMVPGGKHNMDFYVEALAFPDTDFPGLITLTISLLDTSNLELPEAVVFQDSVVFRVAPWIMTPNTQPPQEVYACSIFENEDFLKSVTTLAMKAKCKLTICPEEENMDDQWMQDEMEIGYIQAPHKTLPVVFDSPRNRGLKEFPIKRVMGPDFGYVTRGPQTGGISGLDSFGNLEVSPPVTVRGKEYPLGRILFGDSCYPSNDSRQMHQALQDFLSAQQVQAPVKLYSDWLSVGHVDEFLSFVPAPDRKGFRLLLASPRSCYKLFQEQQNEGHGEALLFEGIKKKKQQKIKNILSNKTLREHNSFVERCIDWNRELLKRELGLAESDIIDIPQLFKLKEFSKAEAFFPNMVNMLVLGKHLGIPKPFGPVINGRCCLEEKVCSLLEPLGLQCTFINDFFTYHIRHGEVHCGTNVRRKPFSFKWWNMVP
Apaf-1 inh: inhibitors of human Apaf-1 apoptosome, primary screen, biochemical, DEVD-Rh110 fluorescence, uHTS; reconstituted apoptosome caspase-3 activity; inhibition, % at 20 µM; 330,000 tested, 0.71% active; AID 489030, 2010; active = inhibition of at least 40% at 20 µM;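 note: plate controls were DMSO wells for no effect and DEVD-CHO caspase inhibitor wells for full effect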
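Assay system: Apoptosome proteins | Medium: pH 7.5 Hepes buffer with CHAPS, BSA, DTT | Also added: Cytochrome c and DEVD-Rh110 substrate | Times: 30 min plus 50 min, RT | Detection: Rhodamine 110 fluorescence at Ex 480/Em 540 nm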
TDP2 absorb: human TDP2 enzyme inhibitors, primary screen, biochemical, epi absorbance, recombinant enzyme | 370,000 tested, 0.34% active | AID 720702, 2013 | inhibition, % at 12.8 µM | T5PNP hydrolysis, p-nitrophenol absorbance 415 nm | Tyrosyl-DNA phosphodiesterase 2 (Homo sapiens), O95551;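 active = inhibition above the mean of all tested compounds plus 3 SD, set per campaign, cut at about 25% in these data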;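 note: 0% = DMSO with enzyme and 100% = buffer with substrate but no TDP2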
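Test system: Human TDP2 enzyme | Reagent: 5 mM T5PNP | Compound dosing: 12.8 µM single point, 1% DMSO | Incubation: Enzyme reaction with compound for 2 h at 37 °C | Technique: p-Nitrophenol epi absorbance | Read-out: % inhibition relative to enzyme-containing and enzyme-free wells | Benchmarks: High control without enzyme, low control DMSO plus TDP2 | Replicates: Singlicate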
PRMT1 inh: PRMT1 methyltransferase inhibitors, primary screen, biochemical, fluorescence polarization | 370,000 tested, 1.3% active | Protein arginine N-methyltransferase 1 (Homo sapiens), Q99873 | recombinant PRMT1, activity-based probe fluorescence polarization | inhibition, % at 2.79 µM;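 active = inhibition above about 21% made by adding two undisclosed values, limit read from the data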
Apaf-1 inh conf2: Apaf-1 inhibitors, single-dose retest, confirmation, biochemical, fluorescence, DEVD-Rh110, 20 µM | 1,800 tested, 25% active | shares compounds with Apaf-1 inh | inhibition, % at 20 µM | reconstituted apoptosome, caspase-3 DEVD-Rh110 fluorescence;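 active = mean inhibition of at least 40% at 20 µM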;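 note: plate controls were DMSO wells for no effect and DEVD-CHO caspase inhibitor control wells for full effect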
Rh110 interf inh: Rh110 fluorescence interference by putative Apaf-1 inhibitors, confirmation, artefact control for Apaf-1 inhibitor project, biochemical, 20 µM; shares compounds with Apaf-1 inh; quenched caspase reaction; activation (fluorescence interference), % at 20 µM; 1,800 tested, under 10 active;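 active = signal rise of 40% or more at 20 µM, treated as a fluorescence artifact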
Apaf1 inh interf: fluorescence interference of Apaf-1 inhibitor hits, dose response, artefact control for Apaf-1 inhibitor project; shares compounds with Apaf-1 inh; fluorescence interference counterscreen, Apaf-1 assay format; IC50, µM; 460 tested, under 10 active; AID 588538, 2011; call rule not given here
PRMT1 inh conf: PRMT1 methyltransferase inhibitors, confirmation, biochemical, fluorescence polarization, triplicate; shares compounds with PRMT1 inh; recombinant His-PRMT1, activity-based probe fluorescence polarization; inhibition, % at 2.79 µM; 3,300 tested, 42% active; AID 687036, 2013;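 active = mean inhibition across replicates above the hit cutoff derived for the earlier primary screen, cut at about 22% in these data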
TDP2 confirm: human TDP2 enzyme inhibitors, retest, confirmation, biochemical, epi absorbance, recombinant enzyme | shares compounds with TDP2 absorb | absorbance read-out | inhibition, % at 12.8 µM | 1,100 tested, 22% active | AID 743263, 2014; in the data active = inhibition above about 25%;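 note: 0% = vehicle with enzyme and 100% = no enzyme buffer only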
Numbers without * were called inactive; nt = no result shown. An excerpt weighted towards active compounds, which were near 2.6% of everything screened.

SMILES	GSTO1 inh	PAD4 inh	Apaf-1 inh	TDP2 absorb	PRMT1 inh	Apaf-1 inh conf2	Rh110 interf inh	others
COc1ccc(CC2(C)OC(c3ccc([N+](=O)[O-])cc3)=NN2C(C)=O)cc1 (centres undefined)	5	1	13	0	-7	nt	nt
Cc1ccc(NC(=S)NNC(=O)CSc2nc3ccccc3c(=O)n2-c2ccc(Cl)cc2)cc1	nt	nt	nt	-4	0	nt	nt
O=C1NC[C@@H](CCCCN2C[C@H](Cc3ccc(O)cc3)N(Cc3ccccc3)C(=O)C2=O)N(CC2CCCCC2)C1=O	nt	nt	nt	1	0	nt	nt
CC(=O)N1CCN(C(=O)CSc2nc3cccnc3n2C)CC1	nt	nt	nt	0	-1	nt	nt
COCc1nnc(NC(=O)c2ccc(OC)cc2OC)s1	-3	2	-10	4	1	nt	nt
COc1ccc(C(=O)/C=C2/Sc3cc4c(cc3N2C)OCO4)cc1	-3	5	-4	-3	1	nt	nt
c1ccc2c(c1)ccc1ccccc12	nt	-1	-6	2	-4	nt	nt
COC(=O)CCC(=O)OC1(C)C(=O)C=C2C=C(C3CC3)N(CC3CC3)C=C2C1=O (centres undefined)	33	0	57*	28*	9	37	3	TDP2 confirm=12
CCOC(=O)[C@H]1[C@H]2COc3ccccc3[C@@H]2N2C(=O)CN(CC3CCCO3)C(=O)[C@@]12C (some centres undefined)	nt	-2	6	-5	-1	nt	nt
COc1ccc(Br)cc1C1CC(=O)N2CN(Cc3ccccc3)CSC2=C1C#N (centres undefined)	-5	-1	78*	-4	25*	20	0	PRMT1 inh conf=20
COc1ccc(C(CCN(Cc2ccc(OC)c(OC)c2)C(C)=O)c2ccccc2)cc1 (centres undefined)	0	-2	-6	5	-2	nt	nt
COC(=O)c1c(NC(=O)c2ccc(OC(C)C)cc2)sc2c1CC(C)(C)NC2(C)C	-2	-2	53*	-8	-1	10	7
COc1ccc(NC2=C(NCCO)C(=O)c3ccccc3C2=O)cc1	44*	-14	70*	36*	6	45*	6	Apaf1 inh interf=>100;TDP2 confirm=34*
O=C(O)c1ccc(NC2=C/C(=N/S(=O)(=O)c3ccccc3)c3ccccc3C2=O)cc1	nt	nt	96*	72*	6	97*	-1	Apaf1 inh interf=>100;TDP2 confirm=77*
CCN1CCN(C(C(=O)NC2CCCCC2)C2CC2)CC1 (centres undefined)	nt	nt	nt	3	2	nt	nt
CC(C)[C@H](NC(=O)N1CCC(Cc2ccccc2)CC1)C(=O)O	6	1	42*	1	3	13	3
Cc1cccc(NC2=C(NCCO)C(=O)c3ccccc3C2=O)c1	42*	-3	56*	58*	1	35	9	TDP2 confirm=2
CC(=O)NC1=C(NC2CCS(=O)(=O)C2)C(=O)c2ccccc2C1=O (centres undefined)	31	-13	41*	19	44*	21	-6	PRMT1 inh conf=67*

Bioassay records as filed in PubChem.
